Bioassay records from PubChem BioAssay.
The list is not random: actives were taken first. Their share in the collection is about 3.7%.
KCNQ1 act – potentiators or activators of KCNQ1 channel, primary screen, cell-based, thallium flux, high-throughput. B-score at 10 µM. Potassium voltage-gated channel subfamily KQT member 1 (Homo sapiens), P51787. 310,000 compounds, 0.35% hits. CHO-K1 KCNQ1, thallium flux FluxOR fluorescence; active compounds read high;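 active = fluorescence ratio B-score, a plate-corrected score, at least three library SD, with initial intensity B-score within 5 SD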
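Schedule – 37 °C overnight plating, 90-min dark dye load, 20-min compound pretreatment · System – stable KCNQ1 CHO-K1 line · Probe or stimulus – thallium- and potassium-containing depolarizing buffer · Measured by – kinetic FluxOR fluorescence, 10 s baseline plus 110 s post-stimulus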
KCNK9 block – KCNK9 potassium channel inhibitors, primary screen, HEK293 cells, thallium flux; FluxOR thallium flux fluorescence; active compounds read low; AID 488922, 2010; 310,000 compounds, 1.2% hits; B-score at 10 µM;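 active = ratio B-score over 3 SD below the library mean, with starting fluorescence within 5 SD of its mean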;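 note: negative B-score means less thallium flux so channel inhibition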
Target sequence (Q9NPC2 whole entry, looked up): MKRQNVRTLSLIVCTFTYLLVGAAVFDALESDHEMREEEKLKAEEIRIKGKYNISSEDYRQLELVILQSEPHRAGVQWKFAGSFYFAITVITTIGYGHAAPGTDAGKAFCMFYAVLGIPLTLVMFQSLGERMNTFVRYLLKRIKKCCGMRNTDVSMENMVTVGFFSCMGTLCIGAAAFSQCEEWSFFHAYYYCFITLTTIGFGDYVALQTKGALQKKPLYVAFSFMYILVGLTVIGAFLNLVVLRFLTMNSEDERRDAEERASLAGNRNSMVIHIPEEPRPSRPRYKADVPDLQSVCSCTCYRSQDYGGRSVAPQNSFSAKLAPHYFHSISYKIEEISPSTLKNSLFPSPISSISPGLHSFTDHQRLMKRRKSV
Kir21 inh – inhibitors of mouse Kir2.1 inward-rectifier potassium channel | Inward rectifier potassium channel 2 (Mus musculus), P35561 | HEK293-Kir2.1, FluxOR thallium flux fluorescence; active compounds read low | AID 1672, 2009 | 310,000 compounds, 0.85% hits | B-score at 10 µM;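 active = fluorescence ratio B-score at or below minus 3 SD of library scores, with starting-brightness B-score within 2 SD, cut at about -4.2 in these data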;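 note: channel flux triggered by added potassium and thallium sulfate stimulus; B-score of peak minus minimum fluorescence over baseline after thallium stimulus; more negative B-score means stronger Kir2.1 block with less thallium influx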
hERG rescue – hERG rescue from dofetilide block, primary screen, cell-based, CHO-hERG, FluxOR thallium flux, dofetilide IC70; dofetilide IC70 present; activation (rescue from dofetilide block), less the hit threshold, % at 10 µM; 310,000 compounds, 0.51% hits;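 active = activation above the mean of controls blocked by dofetilide plus 5 SD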;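 note: thallium influx through hERG after potassium depolarization seen as dye fluorescence rise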
KCNQ1 block – inhibitors of human KCNQ1 channel, primary screen, cell-based, thallium flux, high-throughput; Potassium voltage-gated channel subfamily KQT member 1 (Homo sapiens), P51787; CHO-K1 KCNQ1, FluxOR thallium flux fluorescence; active compounds read high; B-score at 10 µM; 310,000 compounds, 1.3% hits;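 active = compounds whose thallium flux B-score, printed positive for inhibition, exceeds three library SD while starting fluorescence stays within three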;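 note: channel opened by potassium depolarization with thallium stimulus after 20 min compound exposure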
KCNK3 block – human KCNK3 channel inhibitors, primary screen, CHO cells, FluxOR thallium flux, B-score. Potassium channel subfamily K member 3 (Homo sapiens), O14649. FluxOR fluorescence; active compounds read low. B-score at 10 µM. 340,000 compounds, 0.84% hits. AID 602410, 2012;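 active = B-score under library mean minus 4 SD, starting fluorescence ratio at most library mean plus 5 SD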;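 note: more negative B-score means stronger inhibition of thallium flux through KCNK3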
Large screens that a line does not name were inactive.

COc1ccccc1OCC(=O)N1CCCC(N(C)Cc2ccccc2)C1 (stereo not drawn)	none
N#CC(C#N)=Cc1ccc(-c2ccccc2)o1	KCNQ1 block 7 (no result: KCNK3 block)
CC1CCC(NCCc2ccc3c(c2)OCO3)CC1 (stereo not drawn)	none
CCCCNS(=O)(=O)c1ccc(OCC(=O)N2CCN(Cc3ccc4c(c3)OCO4)CC2)cc1	none
COC(=O)C1=C(c2cc3ccccc3o2)C[C@@H]2CC[C@H]1N2C(=O)N1CCC(C)CC1	none
CN1CCN(CC#CCOc2ccc(Cl)cc2)CC1	hERG rescue 9.8
Nc1ccccc1C(=O)OCC(=O)N1CCc2ccccc21	none
c1ccc(-c2[nH]c(-c3ccccc3)[n+](CC3CO3)c2-c2ccccc2)cc1 (stereo not drawn)	Kir21 inh -6.8
CCOc1cccc(C2NCc3ccccc3-n3cccc32)c1O (stereo not drawn)	none
CCC1(Cc2ccccc2)C(=O)NC(=S)N(C)C1=O (stereo not drawn)	none (no result: KCNQ1 act, KCNK9 block, Kir21 inh, hERG rescue, KCNQ1 block)
CC(C)C(=O)c1cn(Cc2ccc(C#N)cc2)c2ccccc12	KCNK9 block -6.9
Cc1ccc(NP(=O)(Oc2ccccc2F)Oc2ccccc2F)cc1	KCNQ1 block 6
COC(=O)C1=C(c2ccc(S(C)(=O)=O)cc2)C[C@@H]2CC[C@H]1N2C(=O)NC1CCCCC1	hERG rescue 5.8
Oc1ccccc1C1NCc2ccccc2-n2cccc21 (stereo not drawn)	Kir21 inh -4.5
CNC(=O)Oc1cc2c(cc1C(C)(C)C)CCC2	none (no result: KCNQ1 act, KCNK9 block, Kir21 inh, hERG rescue, KCNQ1 block)
O=c1c2cc(Br)ccc2[nH]c(=S)n1-c1ccccc1	hERG rescue 37
O=c1[nH]c(=O)n(-c2ccc(F)cc2)c(O)c1/C=C1\C=Nc2ccccc21	KCNQ1 block 9
CC/C(=C\C=C\[C@@H]1C=C[C@@H]2CCC[C@H]2[C@@H]1C(=O)c1ccc[nH]1)[C@@H]1O[C@@H]([C@@H](C)C(=O)O)CC[C@@H]1C	KCNQ1 act 38, hERG rescue 74 (no result: KCNK3 block)
Cc1cc(Cl)ccc1C(=O)C1CCCN(Cc2ccon2)C1 (stereo not drawn)	none
Cc1ccc(NP(=O)(Oc2ccccc2)Oc2ccccc2)cc1	none (no result: KCNQ1 act, KCNK9 block, Kir21 inh, hERG rescue, KCNQ1 block)
CNC(C(=O)c1ccccc1)C(OC)c1cccc([N+](=O)[O-])c1 (stereo not drawn)	none
Cc1ccc(C)c(NC(=O)CCNC(=O)N2C[C@H]3C[C@@H](C2)c2cccc(=O)n2C3)c1	none
Cc1cc(OCC(=O)N2CCC(C(=O)O)CC2)c2c3c(c(=O)oc2c1)CCC3	none
C(#CCN1CCOCC1)COCC#Cc1ccccc1	hERG rescue 5.3
CCOC(=O)c1ccc(-[n+]2c(-c3ccccc3)cc(-c3ccccc3)cc2-c2ccccc2)cc1	Kir21 inh -11, KCNQ1 block 12
C=CCn1c(O)c(/C=C2/C=c3ccccc3=N2)c(=O)[nH]c1=S	hERG rescue 35
CCc1ccc(NP(=O)(Oc2ccccc2F)Oc2ccccc2F)cc1	KCNK9 block -7.4
Clc1ccccc1C1NCc2ccccc2-n2cccc21 (stereo not drawn)	Kir21 inh -5.2
CCCC[N+]12CCC(CC1)C(C(=O)c1cccs1)C2 (stereo not drawn)	Kir21 inh -4.9
O=C(CSC1c2ccccc2-c2ccccc21)N/N=C/c1ccccc1O	KCNQ1 block 9
COC(=O)C1=C(c2cc3ccccc3o2)C[C@@H]2CC[C@H]1N2C(=O)NCc1ccco1	none
CC1=CC(O)C(O)C2(C)C1CC1OC(=O)CC3C(C)C(O)C(=O)C2C13CO (stereo not drawn)	none (no result: KCNQ1 act, KCNK9 block, Kir21 inh, hERG rescue, KCNQ1 block)
N#CC(C#N)=Cc1ccc(-c2ccccc2F)o1	none (no result: KCNQ1 act, KCNK9 block, Kir21 inh, hERG rescue, KCNQ1 block)
c1ccc2c(c1)CC1CNCc3cccc(c31)S2 (stereo not drawn)	Kir21 inh -8.1
CC(C)c1ccc(C2NCc3ccccc3-n3cccc32)cc1 (stereo not drawn)	none
COc1cccc(C(=O)C2CCCN(Cc3cccc(C)n3)C2)c1 (stereo not drawn)	none
CCOC(=O)c1cccc(-[n+]2c(-c3ccccc3)cc(-c3ccccc3)cc2-c2ccccc2)c1	Kir21 inh -11, KCNQ1 block 13
O=[N+]([O-])c1cc(F)c(N2CCCC2)cc1Br	KCNQ1 block 6
COc1ccc(CN2CCN(C(=O)Cc3ccccc3)CC2)cc1Br	none
COC(=O)C1=C(c2cccc(C#N)c2)C[C@@H]2CC[C@H]1N2C(=O)N1CCCC1	none (no result: KCNQ1 act, KCNK9 block, Kir21 inh, hERG rescue, KCNQ1 block)
C=CCn1c(O)c(C=Nc2ccc(F)cc2)c(=O)[nH]c1=O	none
O=C(CCN1CC2CCC(CC2)C1)c1cccs1	none (no result: KCNQ1 act, KCNK9 block, Kir21 inh, hERG rescue, KCNQ1 block)
N#CSCC(=O)N1c2ccccc2CCc2ccccc21	KCNK9 block -6.9, Kir21 inh -6.8
CCN1C[C@@]2(COC)C3[C@@H](OC)[C@H]4[C@@H]1[C@@]3(C1C[C@H]3[C@H](O)C1[C@]4(O)C[C@H]3OC)[C@@H](OC)C[C@H]2O (stereo partly drawn)	none
Clc1ccc2[nH]c3c(c2c1)CCNC3	none
COC(=O)C1=C(c2ccc(F)cc2F)C[C@@H]2CC[C@H]1N2C(=O)N1CCC(O)CC1	none (no result: KCNQ1 act, KCNK9 block, Kir21 inh, hERG rescue, KCNQ1 block)
COc1ccc2c(c1)/C(=C/c1cnc[nH]1)C(=O)N2	KCNQ1 act 8
CN1CCN(c2cc(N3CCCC3)c([N+](=O)[O-])cc2F)CC1	KCNQ1 act 9
c1cc2c(cc1CCNC1C3CC4CC(C3)CC1C4)OCO2 (stereo not drawn)	Kir21 inh -4.5, KCNQ1 block 6
COc1cccc(C(=O)C2CCCN(Cc3cnn(C(C)C)c3)C2)c1 (stereo not drawn)	none
O=C(CSC1c2ccccc2-c2ccccc21)N/N=C/c1ccc(C(=O)O)cc1	none
Cc1ccc(-c2cc(-c3ccc(C)cc3)[n+](-c3ccc(C(=O)[O-])cc3)c(-c3ccc(C)cc3)c2)cc1	Kir21 inh -8.2, KCNQ1 block 8
O=C1Nc2ccccc2/C1=C/c1cnc[nH]1	none
CCC1C(c2ccccc2)NC(c2ccccc2)CC1(O)c1ccc(F)cc1 (stereo not drawn)	Kir21 inh -4.5
Cc1ccc(-n2c(CNCc3ccc(F)cc3)nc3ccccc3c2=O)cc1	none
CCOP(=S)(OCC)Oc1nc(Cl)c(Cl)cc1Cl	KCNK3 block -9.1 (no result: KCNQ1 act, KCNK9 block, Kir21 inh, hERG rescue, KCNQ1 block)
